Data reported in ChEMBL document CHEMBL5120861, “Short peptide pharmacophores developed from protein phosphatase-1 disrupting peptides (PDPs)” (Bioorg Med Chem, 2022).

Assays:
[1] = Disruption of PP1 holoenzyme (unknown origin) interaction with protein inhibitor 2 assessed as increase in PP1 phosphatase activity by measuring increase in fluorescence using DiFMUP as substrate enzyme preincubated with I2 for ten mins followed by compound treatment for 20 mins followed by substrate addition by fluorescence based analysis; set-up: species or system Homo sapiens
Homo sapiens = species on record: Homo sapiens; test: Binding affinity to PP1 (unknown origin) assessed as change in entropy at compound to protein molar ratio of 1:1 by isothermal titration calorimetry assay
How it was run: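 PP1 dialyzed into 20 mM TrisCl pH 7.4, 200 mM NaCl, 1 mM TCEP, precipitate removed, 19.16 μM (0.72 mg/ml) in the cell. Compound 500 μM in last dialysis buffer, injected 1.8 μl every 2 min at 25°C. Data corrected for dilution heat and fitted for stoichiometry, Kd, ΔH, ΔS.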

[2] = Binding affinity to PP1 (unknown origin) assessed as binding to RVxF binding site of PP1 by competing with PDP incubated for 60 mins in presence of biotin-PDP2 by ALPHA assay; set-up: species or system Homo sapiens
How it was run: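 His-tagged PP1 200 nM with biotin-PDP2 67 nM in 50 mM TrisCl pH 7.5, 150 mM NaCl, 0.05% Tween 20, 1 mM MnCl2, 0.1% BSA; serial dilutions starting from 10 mM, 60 min rt; then streptavidin-donor and anti-His-acceptor beads at 5 μg/ml final, 90 min rt in dark; excitation 680 nm, emission 570 nm. Non-specific control used 22 nM GST(His-Biotin) instead.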

[3] = Binding affinity to PP1 (unknown origin) assessed as dissociation constant at compound to protein molar ratio of 1:1 by isothermal titration calorimetry assay; set-up: species or system Homo sapiens
How it was run: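 PP1 dialysed into 20 mM TrisCl pH 7.4, 200 mM NaCl, 1 mM TCEP; precipitate removed, protein concentrated to 19.16 μM (0.72 mg/ml) in cell. Peptide dissolved in final dialysis buffer (also the reference), 500 μM in syringe, 1.8 μl injections every 2 min at 25°C. Data corrected for dilution heat and fitted for Kd and stoichiometry.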

## CC(C)[C@H](NC(=O)[C@H](CCCNC(=N)N)NC(=O)[C@@H](N)CCCCN)C(=O)N[C@@H](Cc1cnc[nH]1)C(=O)N[C@@H](Cc1ccccc1)C(N)=O
[1]
  EC50: 600 nM
Homo sapiens
  deltaS: 3.94 cal/mol/deg
[2]
  IC50: 124000 nM
[3]
  Kd: 2100 nM
